According to ChEMBL document CHEMBL1124547, “Prodrugs of the selective antiherpesvirus agent 9-[4-hydroxy-3-(hydroxymethyl)but-1-yl]guanine (BRL 39123) with improved gastrointestinal absorption properties” (J Med Chem, 1989):
In brackets after ≈: the same amount, converted by molar mass. One block for each molecule: values may come before it.

Experiments:
Mus musculus [1] = experiment: Concentration of 2-Amino-9-(4-hydroxy-3-hydroxymethyl)but-1-yl)purine in blood of mice after 3 hours upon oral administration; assay type: functional, organism-based
Method in brief: (§1)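 Single oral gavage dose of 0.2 mmol/kg in 0.1 mL 1% (carboxymethyl)cellulose to female Balb/c mice (20 g), fasted 18 h. Heparinized cardiac-puncture blood was taken at 0.25, 1 and 3 h, pooled equally from three mice per time point, and deproteinized with an equal volume of 16% TCA. Supernatant was neutralized with NaHCO3 and run on C18 HPLC in duplicate in 5 mM KH2PO4. The 2-aminopurine was read at 310 nm; detection limit 1 μM.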

Mus musculus [2] = experiment: Concentration of 9-[4-Hydroxy-3-(hydroxymethyl)but-1-yl)guanine in blood of mice after 3 hours upon oral administration; assay type: functional, organism-based
Method in brief: (§2)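 Female Balb/c mice (20 g), food withheld 18 h, got one oral gavage dose of 0.2 mmol/kg in 0.1 mL 1% (carboxymethyl)cellulose. Blood was drawn by heparinized cardiac puncture at 0.25, 1 and 3 h, with three mice pooled per time point. It was treated with an equal volume of 16% TCA, centrifuged and NaHCO3-neutralized. The guanine analyte was measured by C18 HPLC at 254 nm in duplicate.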

Mus musculus [3] = experiment: Concentration of 9-[4-Hydroxy-3-(hydroxymethyl)but-1-yl)guanine in blood of mice after 0.25 hours upon oral administration; assay type: functional, organism-based; method in brief: as §2
Mus musculus [4] = experiment: Concentration of 9-[4-Hydroxy-3-(hydroxymethyl)but-1-yl)guanine in blood of mice after 1 hour upon oral administration; assay type: functional, organism-based; method in brief: as §2
Mus musculus [5] = experiment: Concentration of 2-Amino-9-(4-hydroxy-3-hydroxymethyl)but-1-yl)purine in blood of mice after 0.25 hours upon oral administration; assay type: functional, organism-based; method in brief: as §1
Mus musculus [6] = experiment: Concentration of 2-Amino-9-(4-hydroxy-3-hydroxymethyl)but-1-yl)purine in blood of mice after 1 hour upon oral administration; assay type: functional, organism-based; method in brief: as §1
[7] = Aqueous solubility at 25 degrees Centigrade; assay type: physicochemical; conditions: water; read-out: S
Mus musculus [8] = experiment: Concentration of 9-[4-Hydroxy-3-(hydroxymethyl)but-1-yl)guanine in blood of mice after 3 hour upon oral administration; assay type: functional, organism-based; method in brief: as §2
Mus musculus [9] = experiment: Concentration of 2-Amino-9-(4-hydroxy-3-hydroxymethyl)but-1-yl)purine in blood of mice after 1 hours upon oral administration; assay type: functional, organism-based; method in brief: as §1
[10] = Solubility in water; assay type: physicochemical; conditions: read-out: S

SMILES: CC(=O)OCC(CO)CCn1cnc2cnc(N)nc21 (stereo unspecified)
Concentration (Mus musculus [1]): < 1 µM | Concentration (Mus musculus [2]): 1.2 µM | Concentration (Mus musculus [3]): 51 µM | Concentration (Mus musculus [4]): 20 µM | Concentration (Mus musculus [5]): 38 µM | Concentration (Mus musculus [6]): 3 µM

solubility [7]: 19 mg/mL (≈ 54.4 mM)
SMILES: CCC(=O)OCC(CCn1cnc2cnc(N)nc21)COC(=O)CC
Concentration (Mus musculus [1]): < 1 µM | Concentration (Mus musculus [2]): 2.1 µM | Concentration (Mus musculus [3]): 79 µM | Concentration (Mus musculus [4]): 26 µM | Concentration (Mus musculus [5]): 92 µM | Concentration (Mus musculus [6]): 9 µM

SMILES: Nc1ncc2ncn(CCC(CO)COP(=O)(O)O)c2n1 (stereo unspecified)
Concentration (Mus musculus [1]): 1 µM | Concentration (Mus musculus [8]): 5.2 µM | Concentration (Mus musculus [3]): 8.7 µM | Concentration (Mus musculus [4]): 17 µM | Concentration (Mus musculus [5]): 4 µM | Concentration (Mus musculus [9]): 8 µM

SMILES: Nc1ncc2ncn(CCC3COP(=O)(O)OC3)c2n1 (stereo unspecified)
Concentration (Mus musculus [1]): < 1 µM | Concentration (Mus musculus [2]): 2.6 µM | Concentration (Mus musculus [3]): 1 µM | Concentration (Mus musculus [4]): 1 µM | Concentration (Mus musculus [5]): < 1 µM | Concentration (Mus musculus [6]): < 1 µM

SMILES: Nc1ncc2ncn(CCC(CO)COC(=O)c3ccccc3)c2n1 (stereo unspecified)
Concentration (Mus musculus [1]): < 1 µM | Concentration (Mus musculus [2]): 1.1 µM | Concentration (Mus musculus [3]): 63 µM | Concentration (Mus musculus [4]): 26 µM | Concentration (Mus musculus [5]): 71 µM | Concentration (Mus musculus [6]): 8 µM

SMILES: CCCC(=O)OCC(CO)CCn1cnc2cnc(N)nc21 (stereo unspecified)
Concentration (Mus musculus [1]): < 1 µM | Concentration (Mus musculus [2]): 2 µM | Concentration (Mus musculus [3]): 64 µM | Concentration (Mus musculus [4]): 28 µM | Concentration (Mus musculus [5]): 57 µM | Concentration (Mus musculus [6]): 7 µM

SMILES: Nc1nc(Oc2ccccc2)c2ncn(CCC(CO)CO)c2n1
Concentration (Mus musculus [1]): < 1 µM | Concentration (Mus musculus [2]): < 0.5 µM | Concentration (Mus musculus [3]): < 0.5 µM | Concentration (Mus musculus [4]): < 0.5 µM | Concentration (Mus musculus [5]): 8 µM | Concentration (Mus musculus [6]): 7 µM

SMILES: CC(C)Oc1nc(N)nc2c1ncn2CCC(CO)CO
Concentration (Mus musculus [1]): 1 µM | Concentration (Mus musculus [2]): < 0.5 µM | Concentration (Mus musculus [3]): 9.2 µM | Concentration (Mus musculus [4]): 3.8 µM | Concentration (Mus musculus [5]): 43 µM | Concentration (Mus musculus [6]): 12 µM

SMILES: CCCCOc1nc(N)nc2c1ncn2CCC(CO)CO
Concentration (Mus musculus [1]): 1 µM | Concentration (Mus musculus [2]): < 0.5 µM | Concentration (Mus musculus [3]): 5.7 µM | Concentration (Mus musculus [4]): 5.2 µM | Concentration (Mus musculus [5]): 19 µM | Concentration (Mus musculus [6]): 11 µM

SMILES: Nc1nc(O)c2ncn(CCC(CO)CO)c2n1
Concentration (Mus musculus [2]): 1.1 µM | Concentration (Mus musculus [3]): 4.9 µM | Concentration (Mus musculus [4]): 4 µM

SMILES: Nc1nc(OCc2ccccc2)c2ncn(CCC(CO)CO)c2n1
Concentration (Mus musculus [1]): < 1 µM | Concentration (Mus musculus [2]): 0.5 µM | Concentration (Mus musculus [3]): 1.8 µM | Concentration (Mus musculus [4]): 2.1 µM | Concentration (Mus musculus [5]): 3 µM | Concentration (Mus musculus [6]): 2 µM

solubility [7]: > 300 mg/mL | solubility [10]: 20 mg/mL (≈ 62.2 mM)
SMILES: CC(=O)OCC(CCn1cnc2cnc(N)nc21)COC(C)=O [FAMCICLOVIR]
Concentration (Mus musculus [1]): < 1 µM | Concentration (Mus musculus [2]): 1.1 µM | Concentration (Mus musculus [3]): 74 µM | Concentration (Mus musculus [4]): 17 µM | Concentration (Mus musculus [5]): 69 µM | Concentration (Mus musculus [6]): 3 µM

solubility [7]: 120 mg/mL (≈ 506 mM)
SMILES: Nc1ncc2ncn(CCC(CO)CO)c2n1 [6-DEOXY PENCICLOVIR]
Concentration (Mus musculus [1]): 1 µM | Concentration (Mus musculus [2]): 3.2 µM | Concentration (Mus musculus [3]): 16 µM | Concentration (Mus musculus [4]): 13 µM | Concentration (Mus musculus [5]): 8 µM | Concentration (Mus musculus [6]): 4 µM

SMILES: CCOc1nc(N)nc2c1ncn2CCC(CO)CO
Concentration (Mus musculus [1]): < 1 µM | Concentration (Mus musculus [2]): 0.9 µM | Concentration (Mus musculus [3]): 6.8 µM | Concentration (Mus musculus [4]): 8 µM | Concentration (Mus musculus [5]): 25 µM | Concentration (Mus musculus [6]): 11 µM

solubility [7]: 1.2 mg/mL (≈ 3.28 mM)
SMILES: CCC(=O)OCC(CCn1cnc2c(O)nc(N)nc21)COC(=O)CC

SMILES: CC1(C)OCC(CCn2cnc3cnc(N)nc32)CO1
Concentration (Mus musculus [1]): 1 µM | Concentration (Mus musculus [2]): 3.2 µM | Concentration (Mus musculus [3]): 33 µM | Concentration (Mus musculus [4]): 11 µM | Concentration (Mus musculus [5]): 33 µM | Concentration (Mus musculus [9]): 4 µM

SMILES: COC(=O)OCC(CO)CCn1cnc2cnc(N)nc21 (stereo unspecified)
Concentration (Mus musculus [1]): < 1 µM | Concentration (Mus musculus [2]): 2.6 µM | Concentration (Mus musculus [3]): 54 µM | Concentration (Mus musculus [4]): 22 µM | Concentration (Mus musculus [5]): 55 µM | Concentration (Mus musculus [6]): 4 µM

solubility [7]: 6.7 mg/mL (≈ 19.9 mM)
SMILES: CC(=O)OCC(CCn1cnc2c(O)nc(N)nc21)COC(C)=O

SMILES: COc1nc(N)nc2c1ncn2CCC(CO)CO
Concentration (Mus musculus [1]): 2 µM | Concentration (Mus musculus [2]): < 0.5 µM | Concentration (Mus musculus [3]): 0.6 µM | Concentration (Mus musculus [4]): 0.9 µM | Concentration (Mus musculus [5]): 8 µM | Concentration (Mus musculus [6]): 7 µM

solubility [7]: 3 mg/mL (≈ 11.8 mM)
SMILES: Nc1nc2c(ncn2CCC(CO)CO)c(=O)[nH]1 [PENCICLOVIR]
